In ChEMBL document CHEMBL2331504, “New pyrazole derivatives containing 1,2,4-triazoles and benzoxazoles as potent antimicrobial and analgesic agents” (2013):
Values after ≈ are worked out from the molar mass of the structure shown.

Experiments:
Assay type in all cases: functional
[1] = tested on: Rattus norvegicus; assay: Analgesic activity against Wistar albino rat at 200 mg/kg, ip measured immediately after 120 mins post compound treatment by tail flick method (reference value: 2.22 +/- 0.07 %); details: 2 h, route intraperitoneal, read-out: INH
[2] = tested on: Rattus norvegicus; assay: Analgesic activity against Wistar albino rat at 200 mg/kg, ip measured immediately after 60 mins post compound treatment by tail flick method (reference value: 4.18 +/- 0.13 %); details: 1 h, route intraperitoneal, read-out: INH
[3] = tested on: Rattus norvegicus; assay: Analgesic activity against Wistar albino rat at 200 mg/kg, ip measured immediately after 30 mins post compound treatment by tail flick method (reference value: 4.20 +/- 0.12 %); details: 0.5 h, route intraperitoneal
[4] = tested on: Rattus norvegicus; assay: Analgesic activity against Wistar albino rat at 200 mg/kg, ip measured immediately after compound administration by tail flick method (reference value: 1.9 +/- 0.12 %); details: route intraperitoneal, read-out: INH
[5] = tested on: Candida albicans; assay: Antimicrobial activity against Candida albicans after 16 hrs by serial dilution method
Summary of the method: (§1)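 Tube broth serial dilution in trypticase soya broth, from 1 mg/mL DMF stocks. Cultures were grown 6 h at 37 °C, adjusted to a McFarland standard, then diluted to a 10^5 cfu/mL inoculum. Tubes were incubated 16 h at 37 °C, alongside inoculum and broth controls and ceftriaxone or fluconazole reference. MIC was read as the tubes showing no visible growth.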

[6] = tested on: Pseudomonas aeruginosa; assay: Antimicrobial activity against Pseudomonas aeruginosa after 16 hrs by serial dilution method; summary of the method: as §1
[7] = tested on: Escherichia coli; assay: Antimicrobial activity against Escherichia coli after 16 hrs by serial dilution method; summary of the method: as §1
[8] = tested on: Bacillus subtilis; assay: Antimicrobial activity against Bacillus subtilis after 16 hrs by serial dilution method; summary of the method: as §1
[9] = tested on: Staphylococcus aureus; assay: Antimicrobial activity against Staphylococcus aureus after 16 hrs by serial dilution method; summary of the method: as §1
[10] = tested on: Rattus norvegicus; assay: Analgesic activity against Wistar albino rat at 2 mg/kg, ip measured immediately after 120 mins post compound treatment by tail flick method (reference value: 2.22 +/- 0.07 %); details: 2 h, route intraperitoneal
[11] = tested on: Rattus norvegicus; assay: Analgesic activity against Wistar albino rat at 2 mg/kg, ip measured immediately after 60 mins post compound treatment by tail flick method (reference value: 4.18 +/- 0.13 %); details: 1 h, route intraperitoneal
[12] = tested on: Rattus norvegicus; assay: Analgesic activity against Wistar albino rat at 2 mg/kg, ip measured immediately after 30 mins post compound treatment by tail flick method (reference value: 4.20 +/- 0.12 %); details: 0.5 h, route intraperitoneal
[13] = tested on: Rattus norvegicus; assay: Analgesic activity against Wistar albino rat at 2 mg/kg, ip measured immediately after compound administration by tail flick method (reference value: 1.9 +/- 0.12 %); details: route intraperitoneal

SMILES | tail flick reaction time at 200 mg/kg [1] | tail-flick reaction time at 200 mg/kg [2] | inhibition in vivo at 200 mg/kg [3] | tail-flick reaction time at 200 mg/kg [4] | MIC [5] | MIC [6] | MIC [7] | MIC [8] | MIC [9] | inhibition in vivo at 2 mg/kg [10] | inhibition in vivo at 2 mg/kg [11] | inhibition in vivo at 2 mg/kg [12] | inhibition in vivo at 2 mg/kg [13]
CSc1ccc(-c2n[nH]cc2/C=N/Nc2nc3cc(Cl)cc(Cl)c3o2)cc1 | 3.63% | 3.57% | 3.42% | 3.25% | 25 µg/mL (≈ 59.8 µM) | 12.5 µg/mL (≈ 29.9 µM) | 12.5 µg/mL (≈ 29.9 µM) | 12.5 µg/mL (≈ 29.9 µM) | 6.25 µg/mL (≈ 14.9 µM) | – | – | – | –
Sc1nnc(COc2cccc3ccccc23)n1/N=C/c1c[nH]nc1-c1cc(Cl)sc1Cl | 2.2% | 2.28% | 2.52% | 2.67% | 6.25 µg/mL (≈ 12.5 µM) | 1.61 µg/mL (≈ 3.22 µM) | 3.12 µg/mL (≈ 6.23 µM) | 1.61 µg/mL (≈ 3.22 µM) | 1.61 µg/mL (≈ 3.22 µM) | – | – | – | –
CO/N=C(\C(=O)N[C@@H]1C(=O)N2C(C(=O)O)=C(CSc3nc(=O)c(O)nn3C)CS[C@H]12)c1csc(N)n1 [CEFTRIAXONE] | – | – | – | – | – | 1.61 µg/mL (≈ 2.91 µM) | 1.61 µg/mL (≈ 2.91 µM) | 1.61 µg/mL (≈ 2.91 µM) | 3.12 µg/mL (≈ 5.63 µM) | – | – | – | –
Clc1ccc(-c2n[nH]cc2/C=N/Nc2nc3cc(Cl)cc(Cl)c3o2)c(Cl)c1 | 3.2% | 3.05% | 2.92% | 2.75% | 12.5 µg/mL (≈ 28.3 µM) | 3.12 µg/mL (≈ 7.08 µM) | 12.5 µg/mL (≈ 28.3 µM) | 6.25 µg/mL (≈ 14.2 µM) | 12.5 µg/mL (≈ 28.3 µM) | – | – | – | –
Sc1nnc(COc2cccc3ccccc23)n1/N=C/c1c[nH]nc1-c1ccc(Cl)cc1Cl | 3.08% | 2.25% | 2.93% | 2.85% | 12.5 µg/mL (≈ 25.2 µM) | 1.61 µg/mL (≈ 3.26 µM) | 3.12 µg/mL (≈ 6.31 µM) | 3.12 µg/mL (≈ 6.31 µM) | 6.25 µg/mL (≈ 12.6 µM) | – | – | – | –
CC(C)=CCN1CC[C@]2(C)c3cc(O)ccc3C[C@H]1[C@H]2C [(+)-PENTAZOCINE] | – | – | – | – | – | – | – | – | – | 2.22% | 2.18% | 2.17% | 1.9%
Clc1cc(Cl)c2oc(N/N=C/c3c[nH]nc3-c3cc(Cl)sc3Cl)nc2c1 | 3.1% | 3.07% | 3.03% | 2.98% | 12.5 µg/mL (≈ 28 µM) | 3.12 µg/mL (≈ 6.99 µM) | 3.12 µg/mL (≈ 6.99 µM) | 6.25 µg/mL (≈ 14 µM) | 3.12 µg/mL (≈ 6.99 µM) | – | – | – | –
OC(Cn1cncn1)(Cn1cncn1)c1ccc(F)cc1F [FLUCONAZOLE] | – | – | – | – | 6.25 µg/mL (≈ 20.4 µM) | – | – | – | – | – | – | – | –
O=C(CSc1nc2ccccc2o1)N/N=C/c1c[nH]nc1-c1ccc(Cl)cc1Cl | 3.62% | 3.45% | 3.38% | 2.27% | 12.5 µg/mL (≈ 28 µM) | 6.25 µg/mL (≈ 14 µM) | 3.12 µg/mL (≈ 7 µM) | 6.25 µg/mL (≈ 14 µM) | 12.5 µg/mL (≈ 28 µM) | – | – | – | –
O=C(CSc1nc2ccccc2o1)N/N=C/c1c[nH]nc1-c1ccc(-c2ccccc2)cc1 | 3.63% | 3.43% | 3.27% | 3.13% | 25 µg/mL (≈ 55.1 µM) | 12.5 µg/mL (≈ 27.6 µM) | 25 µg/mL (≈ 55.1 µM) | 12.5 µg/mL (≈ 27.6 µM) | 12.5 µg/mL (≈ 27.6 µM) | – | – | – | –
Cc1ccc(-c2nnc(S)n2/N=C/c2c[nH]nc2-c2ccc(Cl)cc2Cl)cn1 | 2.98% | 4.15% | 3.5% | 2.93% | 6.25 µg/mL (≈ 14.5 µM) | 1.61 µg/mL (≈ 3.75 µM) | 3.12 µg/mL (≈ 7.26 µM) | 1.61 µg/mL (≈ 3.75 µM) | 3.12 µg/mL (≈ 7.26 µM) | – | – | – | –
Clc1cc(Cl)c2oc(N/N=C/c3c[nH]nc3-c3ccc(-c4ccccc4)cc3)nc2c1 | 2.95% | 2.77% | 2.65% | 2.43% | 25 µg/mL (≈ 55.8 µM) | 12.5 µg/mL (≈ 27.9 µM) | 12.5 µg/mL (≈ 27.9 µM) | 25 µg/mL (≈ 55.8 µM) | 12.5 µg/mL (≈ 27.9 µM) | – | – | – | –
CSc1ccc(-c2n[nH]cc2/C=N/NC(=O)CSc2nc3ccccc3o2)cc1 | 3.83% | 3.53% | 3.15% | 3.05% | 12.5 µg/mL (≈ 29.5 µM) | 6.25 µg/mL (≈ 14.8 µM) | 6.25 µg/mL (≈ 14.8 µM) | 12.5 µg/mL (≈ 29.5 µM) | 6.25 µg/mL (≈ 14.8 µM) | – | – | – | –
CSc1ccc(-c2n[nH]cc2/C=N/n2c(S)nnc2-c2ccncc2)cc1 | 2.9% | 2.83% | 2.77% | 2.62% | 12.5 µg/mL (≈ 31.8 µM) | 6.25 µg/mL (≈ 15.9 µM) | 3.12 µg/mL (≈ 7.94 µM) | 3.12 µg/mL (≈ 7.94 µM) | 3.12 µg/mL (≈ 7.94 µM) | – | – | – | –
O=C(CSc1nc2ccccc2o1)N/N=C/c1c[nH]nc1-c1cc(Cl)sc1Cl | 3.06% | 2.93% | 2.82% | 2.55% | 25 µg/mL (≈ 55.3 µM) | 6.25 µg/mL (≈ 13.8 µM) | 3.12 µg/mL (≈ 6.91 µM) | 3.12 µg/mL (≈ 6.91 µM) | 6.25 µg/mL (≈ 13.8 µM) | – | – | – | –
